An excerpt weighted towards active compounds, which were near 2% of everything screened.
FID counter: compounds displacing fluorescent DNA intercalator, primary screen, artefact control for HCV NS3 helicase inhibitor project, biochemical, FID fluorescence. DNA fluorescent intercalator displacement. 0.17% of 290,000 active. inhibition, % at 7.9 µM; in the data active = inhibition above about 37%;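 note: higher means more ethidium bromide displaced from hairpin DNA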
eIF4H inh: human eIF4H binding inhibitors, primary screen, translation initiation inhibitor project, biochemical, uHTS, fluorescence polarization. Eukaryotic translation initiation factor 4H (Homo sapiens), Q15056. eIF4H fluorescence polarization binding assay. inhibition, % at 35 µM. 0.94% of 290,000 active. AID 2012, 2009;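 note: calls also rest on retests at 20 µM and on dose response follow-up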
HCV core dimer: inhibitors of HCV core protein dimerization, primary screen, biochemical, TR-FRET, high-throughput | TR-FRET GST/Flag-core106 dimerization, 1536-well | inhibition, % at 5 µM | 0.33% of 300,000 active | AID 1899, 2009;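 active = inhibition above the mean of all tested compounds plus 3 SD, set per screening campaign, cut at about 45% in these data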
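System: GST/Flag-tagged HCV core106 proteins. Incubation: compound-protein-antibody incubation 4 h at 22.5 °C. Technique: HTRF with 340 nm excitation, 617/671 nm emission. Medium: KF-containing HEPES buffer, pH 7.45, DTT, CHAPS, BSA. Read-out: inhibition (%) from 671 over 617 nm ratio. Also added: Eu(K)-anti-GST 90 ng/mL plus XL665-anti-Flag 1 µg/mL.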
PABP polyA inh: PABP poly(A) RNA binding inhibitors, primary screen, biochemical, fluorescence polarization, uHTS | inhibition, % at 35 µM | Polyadenylate-binding protein 1 (Homo sapiens), P11940 | AID 2014, 2009 | 1% of 290,000 active;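 note: calls also rest on retests at 20 µM and on dose response follow-up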
MLLE-PAM2 inh: inhibitors of PABP1 MLLE–PAM2 peptide binding, primary screen, biochemical, fluorescence polarization, FITC-PAM2, GST-MLLE | Polyadenylate-binding protein 1 (Homo sapiens), P11940 | inhibition, % at 20 µM | 0.36% of 360,000 active | AID 588489, 2011; in the data active = inhibition above about 35%, passing the limit was not always enough
HCV NS3 hel inh: inhibitors of HCV NS3 helicase, primary screen, biochemical, Cy5 molecular beacon fluorescence | Hepatitis C virus NS3 helicase | NS3 helicase DNA unwinding | inhibition, % at 10.9 µM | 0.56% of 290,000 active | AID 1800, 2009;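 active = inhibition above the mean of all tested compounds plus 3 SD, set per campaign, cut at about 35% in these data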
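Assay system: hepatitis C virus NS3 helicase domain fragment enzyme. Also added: annealed dual-labelled DNA beacon duplex, ATP-started. Timing: 1 h reaction at 25 °C, ATP-initiated. Technique: Cy5 fluorescence at 0 and 60 min, beacon hairpin quenching. Evaluation: % inhibition of unwinding. Replication: one well per compound.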
Of the large screens only hits and unclear results are named; the others gave an inactive call. Unless noted, the rule behind the calls is not given here.

CN1/C(=C\C(=O)CSc2nnc(NCc3ccccc3)s2)C(C)(C)c2ccccc21	eIF4H inh 68.7, PABP polyA inh active
CCN(CC(=O)NCc1cccs1)C(=O)/C=C/c1cc(OC)c(OC)c(OC)c1	none (no result: FID counter, eIF4H inh, HCV core dimer, PABP polyA inh, HCV NS3 hel inh)
CC(=O)Nc1cccc(-c2nc3ccccc3s2)c1	none
CCOC(=O)C1Nc2c(F)cc(C)cc2C2C=CCC12 (centres undefined)	none (no result: FID counter, eIF4H inh, PABP polyA inh, MLLE-PAM2 inh, HCV NS3 hel inh)
C[C@H](CO)N1C[C@H](C)[C@@H](CN(C)Cc2ccc(Cl)c(Cl)c2)OCc2cnnn2CCCC1=O	none (no result: FID counter, eIF4H inh, HCV core dimer, PABP polyA inh, HCV NS3 hel inh)
CCOCCOc1cc(NCc2ccccc2)c2ncn(C(C)C)c2c1	none (no result: FID counter, eIF4H inh, HCV core dimer, PABP polyA inh, HCV NS3 hel inh)
O=C(NNC(=O)c1ccccc1-n1cccc1)c1cncc(Br)c1	none (no result: FID counter, eIF4H inh, HCV core dimer, PABP polyA inh, HCV NS3 hel inh)
COc1ccc(NC(=O)C(c2ccc(C)cc2)N(C)C(=O)Cc2cccs2)cc1 (centres undefined)	eIF4H inh 63, PABP polyA inh 5.4
Cn1cccc1CC(=O)N/N=C/c1cc([N+](=O)[O-])ccc1Cl	HCV core dimer 48
C#CCOCCOCCOCCNc1nc(N2CCN(C(=O)[C@H]([C@@H](C)CC)n3cc([C@@H](N)CO)nn3)CC2)nc(N2CCN(C(=O)[C@H](CCCCN)n3cc([C@@H](N)CC(C)C)nn3)CC2)n1	FID counter 43 (no result: MLLE-PAM2 inh)
Cc1cc(C(=O)CSc2nnc(-c3ccco3)o2)c(C)n1Cc1ccco1	eIF4H inh 65, PABP polyA inh 36
CC(O)Cn1ccccc1=N (centres undefined)	eIF4H inh 83, PABP polyA inh 73
O=C(CCSc1ccccc1)NC1CCCCCC1	PABP polyA inh 93
O=c1[nH]cnc2scc(-c3ccc(-c4ccccc4)cc3)c12	PABP polyA inh 35
Cc1cccc2sc(N(CCCN(C)C)C(=O)c3ccc(C(=O)c4ccccc4)cc3)nc12	FID counter 38
O=C1NCCN(Cc2ccc(Cl)c(F)c2)C1CC(=O)N1CCc2ccccc2C1 (centres undefined)	eIF4H inh 54
CN(C)CCCNCCCNC(=O)/C=N/O	none
O=C(Nc1ccc(NC(=O)c2ccc(Cl)cc2Cl)cc1)c1ccc2c(c1)OCO2	none
Cc1noc(C)c1COC(=O)c1csc2c1CCC(C)C2 (centres undefined)	none (no result: FID counter, eIF4H inh, HCV core dimer, PABP polyA inh, HCV NS3 hel inh)
Cc1ccc(NC(=S)C2=C(O)c3ccccc3N(C)S2(=O)=O)cc1	MLLE-PAM2 inh 40.0
O=C(O)Cn1nnc(-c2ccccc2)c1COc1ccccc1	none (no result: FID counter, eIF4H inh, HCV core dimer, PABP polyA inh, HCV NS3 hel inh)
CCc1nnc(NC(=O)CCC(=O)N2CCN(CCOc3ccc(C)cc3)CC2)s1	eIF4H inh 50
COc1cc(OC)cc(-c2nnc(SCc3ccc(C(=O)O)cc3)o2)c1	none
O=C(O)Cn1c(=O)c2c3c(sc2n(Cc2ccc(Cl)cc2Cl)c1=O)CCCC3	none (no result: HCV core dimer)
CC1([N+](=O)[O-])COC2(CCCCC2)OC1	none (no result: FID counter, eIF4H inh, HCV core dimer, PABP polyA inh, HCV NS3 hel inh)
CC(C)OC(=O)CN1C(=O)S/C(=C/c2ccc(N3CCCCC3)o2)C1=O	none
CCc1ccccc1N1CSC2=C(C#N)C(c3ccccc3F)CC(=O)N2C1 (centres undefined)	eIF4H inh 78, PABP polyA inh 93
COc1ccc(C(=O)OCC(=O)c2ccc(C3CCCCC3)cc2)cc1	none
CSc1nnc2c3ccccc3n(CCc3ccccc3)c2n1	none
CS(=O)(=O)C1=NSC2=NC(=O)/C(=C\c3ccc(-c4ccccc4)o3)C(=N)N21	eIF4H inh 54 (no result: MLLE-PAM2 inh)
CC1=NN(c2ccc(C)cc2)C(=O)/C1=C/c1ccc(-c2cc([N+](=O)[O-])ccc2O)o1	eIF4H inh 105.2, PABP polyA inh 68.7 (no result: HCV core dimer)
COc1ccccc1NC(=O)Cc1csc(NC(=S)Nc2ccccc2)n1	MLLE-PAM2 inh 41
CCCNC(=O)OC[C@H]1O[C@H](CCO/N=C(\C)CCN2CCc3nc(-c4ccccc4)c(-c4ccccc4)cc3C2)C=C[C@@H]1Oc1ccc(OC)cc1	eIF4H inh 68 (no result: MLLE-PAM2 inh)
CCCS(=O)(=O)NC(=O)C1(C)CCCN(C(=O)c2cccc(C(F)(F)F)c2)C1 (centres undefined)	none (no result: FID counter, eIF4H inh, HCV core dimer, PABP polyA inh, HCV NS3 hel inh)
CCC(c1nnnn1Cc1ccc(F)cc1)N(CCCO)Cc1cc2cc3c(cc2[nH]c1=O)OCO3 (centres undefined)	MLLE-PAM2 inh 45
CC1=CC(=O)C2=C(C)CCC3C(C)C(=O)OC3C12 (centres undefined)	none (no result: FID counter, eIF4H inh, HCV core dimer, PABP polyA inh, HCV NS3 hel inh)
CCOc1ccc(-c2c(C)sc3nc[nH]c(=O)c23)cc1	none
C#CCSc1nc2sc3c(c2c(=O)n1C)CCC3	eIF4H inh 63, PABP polyA inh 38
COc1cccc(-n2c(C)c3c(OC)cccc(=O)c3c2C)c1	eIF4H inh inconclusive, HCV core dimer 52, PABP polyA inh inconclusive
COc1cc(/C=C/c2[nH]c(=O)[nH]c(=O)c2[N+](=O)[O-])cc([N+](=O)[O-])c1O	eIF4H inh 59.3, PABP polyA inh 61.3
Nc1ccc(Oc2ccc3nc(-c4ccccc4)c(-c4ccccc4)nc3c2)cc1	none (no result: MLLE-PAM2 inh)
Cc1cc(C)cc(C(=O)NCC(=O)OCC(=O)N2c3ccccc3NC(=O)C2(C)C)c1	eIF4H inh 76.0, PABP polyA inh active
N#C/C(=C/c1ccc(N2CCCCCC2)o1)c1ccc(Cl)cc1	none
Cc1ccc(C2C(C=Nc3c(C)n(C)n(-c4ccccc4)c3=O)=C(c3ccccc3)Oc3ccccc32)cc1 (centres undefined)	HCV core dimer 46
O=C(Nc1cc(Cl)ccc1C(=O)O)c1ccc(CN2C(=O)c3ccccc3C2=O)cc1	FID counter 39.5 (no result: eIF4H inh, PABP polyA inh)
Cc1ccc(S(=O)(=O)N2CCOCC2)cc1C(=O)NCC1CCCCC1	none (no result: FID counter, eIF4H inh, HCV core dimer, PABP polyA inh, HCV NS3 hel inh)
O=C1NC(c2ccco2)Nc2sc3c(c21)CCN(Cc1ccccc1)C3 (centres undefined)	eIF4H inh 116, PABP polyA inh 124
Cc1ccc(CS(=O)Cc2ccc(C(=O)NCCc3ccccc3)o2)cc1 (centres undefined)	none
O=C(NNC(=O)c1cc2cc(Br)ccc2oc1=O)c1ccc(O)cc1O	eIF4H inh 85, PABP polyA inh 4.2
Nc1nnc(CC(=O)N/N=C/c2cc([N+](=O)[O-])cc(Br)c2O)s1	eIF4H inh 86, PABP polyA inh 47
O=C(O)c1cccc(NC(=S)NC(=O)c2ccncc2)c1	MLLE-PAM2 inh 44
COCc1cc(=O)[nH]c(SCCS(=O)(=O)c2ccc(Cl)cc2Cl)n1	MLLE-PAM2 inh 38.2
COc1ccc(/C=C2/C(=O)OCc3cc(OC)c(OC)cc32)cc1	eIF4H inh active, PABP polyA inh 104.0
O=S(=O)(Nc1ncnc2sc3c(c12)CCC3)c1ccc2ccccc2c1	none
CC1=NN2C(=N)/C(=C\c3ccc(SCc4ccccc4)o3)C(=O)N=C2S1	eIF4H inh inconclusive, PABP polyA inh 121
CC(=O)c1c(C)[nH]c(C(=O)OCC(=O)c2c[nH]c3ccccc23)c1C	none (no result: FID counter, eIF4H inh, HCV core dimer, PABP polyA inh, HCV NS3 hel inh)
COc1cc(CN2CCNC(=O)C2CC(=O)NC2CCCC2)cc(OC)c1 (centres undefined)	none
O=C1CCNc2ccc(-c3ccccc3)cc21	none
COc1ccccc1-c1csc(C(C)(NC(C)=O)c2ccccc2)n1 (centres undefined)	none (no result: FID counter, eIF4H inh, HCV core dimer, PABP polyA inh, HCV NS3 hel inh)

From PubChem BioAssay
